Test results published in ChEMBL document CHEMBL1122933, “Drug glycosides: potential prodrugs for colon-specific drug delivery” (J Med Chem, 1985).

How the values were obtained:
[1] = Partition coefficient (logP); assay type: physicochemical; conditions: octanol/water
[2] = species: Rattus norvegicus; test: Total activity of the entire contents of stomach segment in rat intestine; assay type: functional
Summary of the method: (§1)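 Contents of each rat GI segment (stomach, proximal small intestine, distal small intestine, cecum) were pooled from four animals, weighed wet, diluted in cold 0.01 M phosphate buffer pH 7.0, and homogenized. Homogenate was incubated with 1.0 mM glycoside at 37 °C with shaking for up to 30 min. Aliquots were MeOH-quenched, centrifuged and analysed by HPLC for released aglycon.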

[3] = species: Rattus norvegicus; test: Total activity of the entire contents of PSI segment in rat intestine; assay type: functional; summary of the method: as §1
[4] = species: Rattus norvegicus; test: Specific activity of the cecum segment in rat intestine; assay type: functional; summary of the method: as §1
[5] = species: Rattus norvegicus; test: Total activity of the entire contents of DSI segment in rat intestine; assay type: functional; summary of the method: as §1
[6] = species: Rattus norvegicus; test: Vmax value was determined in homogenates of pooled cecal contents in rats; assay type: ADME
Summary of the method: (§2)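 Cecal contents from four rats pooled, weighed wet, diluted in 0.01 M phosphate pH 7.0 and homogenized. Reactions were run in duplicate at 37 °C for 15 min across substrate ranges spanning apparent KM. For p-nitrophenyl glycosides: 56-1000 substrate, NaOH stop, A403. For steroid glycosides: 0.5-48 substrate, MeOH quench, HPLC. KM(app) and Vmax (per g wet weight) came from Eadie-Hofstee plots.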

[7] = Km(app) value was determined in homogenates of pooled cecal contents in rats; assay type: ADME; conditions: rat, read-out: Km app; summary of the method: as §2
[8] = species: Rattus norvegicus; test: Specific activity of the DSI segment in rat intestine; assay type: functional; summary of the method: as §1
[9] = species: Rattus norvegicus; test: Total activity of the entire contents of cecum segment in rat intestine; assay type: functional; summary of the method: as §1
[10] = species: Rattus norvegicus; test: Specific activity of the stomach segment in rat intestine; assay type: functional; summary of the method: as §1
[11] = species: Rattus norvegicus; test: Specific activity of the PSI segment in rat intestine; assay type: functional; parameters: unit not given here; summary of the method: as §1

Row | SMILES | logP [1] | Total activity [2] [µM/min] | Total activity [3] [µM/min] | Specific activity [4] [nM/min] | Total activity [5] [µM/min] | Vmax [6] [µM/min/g] | Km [7] [µM] | Specific activity [8] [nM/min] | Total activity [9] [µM/min] | Specific activity [10] [nM/min] | Specific activity [11]
1 | C[C@]12CCC(=O)C=C1CC[C@@H]1[C@@H]2[C@@H](O)C[C@@]2(C)[C@H]1CC[C@]2(O)C(=O)CO [HYDROCORTISONE] | 1.54 | – | – | – | – | – | – | – | – | – | –
2 | O=[N+]([O-])c1ccc(O[C@@H]2O[C@H](CO)[C@H](O)[C@H](O)[C@H]2O)cc1 | – | 0.7 | 0.2 | 1620 | 3.6 | 1233 | 166 | 425 | 30.8 | 57.8 | –
3 | CC1CC2C3CCC4=CC(=O)C=CC4(C)[C@@]3(F)C(O)CC2(C)[C@@]1(O)C(=O)CO[C@@H]1O[C@@H](CO)[C@@H](O)[C@H](O)[C@H]1O (some centres not stated) | – | 0.004 | 0.004 | 322 | 0.41 | 3.9 | 13.3 | 29.3 | 6.5 | 2 | –
4 | CC1CC2C3CCC4=CC(=O)C=CC4(C)[C@@]3(F)C(O)CC2(C)[C@@]1(O)C(=O)CO[C@@H]1O[C@H](CO)[C@@H](O)[C@H](O)[C@H]1O (some centres not stated) | – | 0.12 | 0.07 | 141 | 0.34 | 10.2 | 16.7 | 19.3 | 3.5 | 6.8 | –
5 | CC12CCC(=O)C=C1CCC1C3CC[C@](O)(C(=O)CO[C@H]4O[C@@H](CO)[C@@H](O)[C@H](O)[C@H]4O)C3(C)CC(O)[C@@]12F (some centres not stated) | 0.84 | 0.14 | 0.08 | 49 | 0.43 | 2.4 | 4.4 | 33 | 1.4 | 7.7 | 12.3
6 | C[C@]12C=CC(=O)C=C1CC[C@@H]1[C@@H]2C(O)C[C@@]2(C)[C@H]1CC[C@]2(O)C(=O)CO[C@@H]1O[C@@H](CO)[C@@H](O)[C@H](O)[C@H]1O (some centres not stated) | 0.11 | 0.19 | 0.23 | 665 | 1.72 | 10.3 | 20 | 122 | 13 | 12.1 | 49.3
7 | CC12CCC(=O)C=C1CCC1C3CC[C@](O)(C(=O)CO)C3(C)CC(O)[C@@]12F (some centres not stated) | 1.73 | – | – | – | – | – | – | – | – | – | –
8 | CC12CCC(=O)C=C1CCC1C3CC[C@](O)(C(=O)CO[C@H]4O[C@H](CO)[C@@H](O)[C@H](O)[C@H]4O)C3(C)CC(O)[C@@]12F (some centres not stated) | 0.25 | 0.01 | 0.01 | 642 | 0.8 | 2.2 | 2.5 | 56.7 | 12.9 | 7 | 12.5
9 | CC12CCC(=O)C=C1CCC1C2C(O)CC2(C)C1CC[C@]2(O)C(=O)CO[C@@H]1O[C@H](CO)[C@@H](O)[C@H](O)[C@H]1O (some centres not stated) | 0.44 | 0.09 | 0.1 | 30.5 | 0.7 | 2.6 | 5.7 | 39.2 | 0.76 | 5.5 | 15.9
10 | O=[N+]([O-])c1ccc(O[C@@H]2O[C@H](CO)[C@@H](O[C@@H]3O[C@H](CO)[C@@H](O)[C@H](O)[C@H]3O)[C@H](O)[C@H]2O)cc1 | – | 0.35 | 0.05 | 96.5 | 0.25 | – | – | 26 | 2.6 | 34.2 | –
11 | C[C@]12C=CC(=O)C=C1CC[C@@H]1[C@@H]2[C@@H](O)C[C@@]2(C)[C@H]1CC[C@]2(O)C(=O)CO [PREDNISOLONE] | 1.55 | – | – | – | – | – | – | – | – | – | –
12 | CC12CCC(=O)C=C1CCC1C2C(O)CC2(C)C1CC[C@]2(O)C(=O)CO[C@@H]1O[C@@H](CO)[C@@H](O)[C@H](O)[C@H]1O (some centres not stated) | 0.15 | 0.02 | 0.02 | 592 | 1.6 | 20.6 | 33.3 | 110 | 11.9 | 12.5 | 42.5
13 | C[C@@H]1C[C@H]2[C@@H]3CCC4=CC(=O)C=C[C@]4(C)[C@@]3(F)[C@@H](O)C[C@]2(C)[C@@]1(O)C(=O)CO [DEXAMETHASONE] | 1.72 | – | – | – | – | – | – | – | – | – | –
14 | O=[N+]([O-])c1ccc(O[C@@H]2O[C@H](CO)[C@@H](O)[C@H](O)[C@H]2O)cc1 | – | 0.08 | 0.15 | 454 | 0.65 | 697 | 360 | 86.6 | 9.1 | 72.2 | –
15 | C[C@]12C=CC(=O)C=C1CC[C@@H]1[C@@H]2[C@@H](O)C[C@@]2(C)[C@H]1CC[C@]2(O)C(=O)CO[C@@H]1O[C@H](CO)[C@@H](O[C@@H]2O[C@H](CO)[C@@H](O)[C@H](O)[C@H]2O)[C@H](O)[C@H]1O | -0.56 | 0.01 | 0.11 | 109 | 0.64 | – | – | 32.5 | 2.2 | 7.5 | 26
16 | C[C@]12C=CC(=O)C=C1CC[C@@H]1[C@@H]2C(O)C[C@@]2(C)[C@H]1CC[C@]2(O)C(=O)CO[C@@H]1O[C@H](CO)[C@@H](O)[C@H](O)[C@H]1O (some centres not stated) | 0.27 | 0.12 | 0.07 | 265 | 1 | 2.6 | 4.5 | 56.8 | 6.6 | 6.8 | 12.2
